The values below come from PubChem BioAssay AID1046 (PCMD, 2008).

The campaign covered roughly 220,000 compounds. About 560 (0.25%) were called active. Only a selection was taken, and actives are over-represented in it overall. Values without a mark were called inactive.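 How the source made its calls: active means inhibition at or above 40%; inactive means inhibition below 40%.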

The target of this test is Prothrombin (Homo sapiens) (UniProt P00734). Kind of test: blockers of thrombin peptide substrate cleavage – biochemical, 1536-well, fluorogenic AMC substrate, counter-screen for coagulation protease inhibitor project, primary screen (AID 1046).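 Further: 0% = enzyme with no compound and 100% = wells without enzyme.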 Conditions: alpha-thrombin, Boc-VPR-AMC fluorogenic substrate cleavage; at 5 µM; stronger effect = higher value. An outline of the steps: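 signal = AMC fluorescence, 355/460 nm | material = human alpha-thrombin enzyme | control set = enzyme without compound as high, wells lacking enzyme as low | times = reaction at room temperature | read-out basis = percent inhibition scaled between no-compound controls and no-enzyme blanks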
As to `CN(c1ccc(OCC(=O)OCC(=O)Nc2cccc([N+](=O)[O-])c2)cc1)S(=O)(=O)c1ccc(F)cc1`, the inhibition was 2.69%. As for `Cc1nc(SCC(=O)N2CC(=O)Nc3ccccc32)c2c(C)c(C)sc2n1`, the figure is -0.55%; as for `CC(C)N1C(=O)N(c2ccccc2)C(C)(O)CC1(C)C` (configuration not stated), -4.92%. On to `Clc1ccc(CSc2nnc3c(n2)[nH]c2ccccc23)cc1`, for which the inhibition was -0.71%. Regarding `CC(C)(C)C1CCC(OC(=O)CCC(=O)Nc2ccccc2)CC1` (configuration not stated), the inhibition is -0.51%. On to `COc1cccc(NC(=O)C2CCCN2C(=O)OCc2ccccc2)c1` (configuration not stated), for which the inhibition was -12.3%. To `CN(Cc1ccccn1)Cc1nc(-c2ccc(Cl)cc2)no1` belongs 57.7% (active); to `CSc1nc(-c2ccco2)nn1C(=O)c1ccccc1Cl`, 0.04%; to `Cc1c([N+](=O)[O-])c(N)nn1C`, 5.35%. Take `Cn1c(=O)c(=O)n(C)c2cc(S(=O)(=O)NCCN3CCN(c4ccccc4F)CC3)ccc21`: the inhibition was -4.5%.

Regarding `COCCOC(=O)c1c(C)oc2cc(Br)c(OCC(N)=O)cc12`, the inhibition is -6.6%.

On to `O=C(O)C(F)(F)C(NCc1ccccc1)c1ccccc1` (configuration not stated), for which the inhibition is 5.86%. To `Cc1nc2cc(NC(=O)Nc3cccc(F)c3)ccc2n1C` belongs 13.7%; to `Cc1cc(C)cc(N(CC(=O)Nc2c(C)n(C)n(-c3ccccc3)c2=O)S(C)(=O)=O)c1`, 4.95%; to `CCOC(=O)c1nnn2c3ccccc3c(=O)n(C)c12`, -5.13%. As for `Cc1ccc(S(=O)(=O)/N=C(/NC(=S)Nc2c(C)n(C)n(-c3ccccc3)c2=O)c2ccccc2)cc1`, the figure is 3.47%; as for `CCCN(CCC)S(=O)(=O)c1ccc(C(=O)NNC(=O)c2cc(OC)c(OC)c(OC)c2)cc1`, 2.82%.

On to `Cc1cc(C(=O)COc2ccccc2[N+](=O)[O-])c(C)n1-c1cccc(S(=O)(=O)N2CCOCC2)c1`, for which the inhibition was 5.89%.

On to `CN(C)C(CNC(=O)c1cccc(C#N)c1)c1ccco1` (configuration not stated), for which the inhibition is -12.4%. To `O=C(c1cccc(S(=O)(=O)N2CCCC2)c1)N(Cc1ccco1)C1CCS(=O)(=O)C1` (configuration not stated) belongs -1.64%; to `O=C(Nc1ccccc1)Nc1nnc(COc2ccccc2F)s1`, -0.32%; to `Cc1ccc(N(C(=O)Cc2cccs2)C(C(=O)NCC2CCCO2)c2ccncc2)cc1` (configuration not stated), 0.6%. To `CSc1c(SCc2ccccc2)cnn(Cc2ccccc2)c1=O` belongs 0.48%; to `O=C(Cc1ccccc1)n1nc(-c2ccccc2)nc1NCc1ccco1`, 75.1% (active). To `CC1=NCCN1S(=O)(=O)c1cccc([N+](=O)[O-])c1` belongs 2.02%; to `COCC(=O)Nc1cc(C(=O)OC)cc(C(=O)OC)c1`, 0.93%; to `Cc1ccc(NC(=O)c2ccn(C(=O)Nc3ccccc3)n2)c(C)c1`, 1.51%. Take `CC1=C(C)CC(C(=O)NNC(=O)c2ccccc2O)C(C(=O)O)C1` (configuration not stated): the inhibition was -3.8%. To `CC(=O)c1sc2nc(SCC(=O)N3CCCCC3)[nH]c(=O)c2c1C` belongs -2.78%.

Take `CCNC(=S)NNC(=O)C1CCN(Cc2ccccc2)CC1`: the inhibition was -3.23%. As for `C=C(C)COc1ccc(-c2nc(N)ncc2-c2ccccc2OC)c(O)c1`, the figure is -2.7%; as for `Cc1cc(=O)[nH]c(S)c1C#N`, -5%. To `CCC(=O)NCc1cc(-c2nn(C)c(=O)c3ccccc23)ccc1OC` belongs 2.19%; to `CCN1CCN(c2nc(Nc3cc(OC)ccc3OC)nc(Nc3cc(OC)ccc3OC)n2)CC1`, -2.15%.

As for `Cc1cc(C)n2nc(C(=O)N3CCN(Cc4ccc5c(c4)OCO5)CC3)nc2n1`, the inhibition is -9.34%.

Turning to `C/C(=C/C(=O)N1CCN(C)CC1)C(=O)O`, the inhibition was 103% (active). To `Cc1ccccc1Cn1nc(C)c(NC(=O)C(F)(F)F)c1C` belongs -1.16%. For `CCOC(=O)C1(C)NC(c2ccco2)C2C(=O)N(c3ccccc3)C(=O)C21` (configuration not stated), the inhibition is -2.99%. To `CC(C)Cc1ccc(C(C)C(=N)N)cc1` (configuration not stated) belongs -0.2%. Regarding `CCN(CC)C(=O)N(CC)Cc1ccccc1`, the inhibition is -4.01%. As for `CCCN1C(=O)C(Cc2nc3ccccc3c(=O)n2-c2ccccc2)c2cc(C)ccc21` (configuration not stated), the figure is -0.44%; as for `Cn1cc(CN2CCCCC2c2ccccn2)c(-c2ccc3c(c2)OCCO3)n1` (configuration not stated), -14.8%; as for `Cc1c(C(=O)O)nnn1-c1nonc1N`, 2.29%. As for `Cc1cccc(NC(=S)Nc2ccc(Br)cc2)c1`, the figure is 3.41%. To `O=C(CCCOc1ccc(Cl)cc1Cl)NNC(=O)C1CCC1` belongs -6.08%; to `CCOc1nc(NCCN2CCOCC2)nc(Nc2ccc(C)cc2)n1`, 63.7% (active).

Regarding `CN(C(=O)CSc1nnc(Nc2ccccc2)s1)C1CCS(=O)(=O)C1` (configuration not stated), the inhibition was -0.79%. As for `O=C1N(c2ccccc2)C(=Nc2ccccc2)SC12CC2`, the figure is -5.96%; as for `Cc1ccc(C)c2[nH]c(=O)c(CN(Cc3cccnc3)C(=S)NCc3ccco3)cc12`, -27%; as for `Cc1ccc(SC(C)C(=O)NCc2ccc(F)cc2)cc1` (configuration not stated), -10%. As for `O=C(NCC1CCCO1)c1cc(-c2ccccc2)nc2ccccc12` (configuration not stated), the figure is 3.52%; as for `CC1CC(=O)Nc2ccccc2N1S(=O)(=O)c1cccs1` (configuration not stated), -3.5%; as for `Cc1nc(SCC(=O)N2CCc3ccccc3C2)c2c(C)c(C)sc2n1`, 103% (active). Consider `CCC(C)[C@@H](C(=O)N1CCNCC1)n1cc(CCCCN)nn1` (some centres not stated), for which the inhibition is -2.39%. To `CCCN(CCC)c1c([N+](=O)[O-])c(=O)oc2ccccc12` belongs 0.93%.

Turning to `N#Cc1c(C(F)(F)F)cc(-c2cccs2)nc1N1CCCCC1`, the inhibition was -5.35%. As for `COc1ccccc1C(=O)n1nc(-c2ccccc2)nc1N`, the figure is 19.2%. As for `COc1ccccc1-c1noc(CSc2nc(C)cc(=O)[nH]2)n1`, the figure is -11.8%.

As for `COc1c(C)cc(C(=O)C2CCCN(S(=O)(=O)c3c(C)noc3C)C2)cc1C` (configuration not stated), the inhibition is 41.9% (active).

Consider `O=C(Cn1cc(C(=O)c2cccs2)c2ccccc21)NCc1cccs1`, for which the inhibition is -2.66%. As for `C/C(=N/NC(=O)c1ccc(NC(=O)c2ccc(F)cc2)cc1)c1ccccc1`, the figure is 3.8%; as for `CCCC/C(C)=N/NC(=O)NC1CCCCC1`, -6.13%; as for `COc1ccc(CC(=O)n2nc(-c3cccnc3)nc2N)cc1`, 89.7% (active).

Turning to `CCc1ccc(CNC(=O)CCc2nc(-c3cccs3)no2)cc1`, the inhibition was 6.55%. To `Cc1ccc(C)c(NC(=S)NCC(c2cccnc2)N2CCOCC2)c1` (configuration not stated) belongs -3.59%; to `O=C(c1ccccc1Cl)N(Cc1ccccc1F)N1C(=O)CCCC1=O`, -0.77%. To `COc1ccc(S(=O)(=O)N2CCC(C(=O)OCC(=O)c3ccccc3)CC2)cc1[N+](=O)[O-]` belongs 0.56%. Take `CCCCNS(=O)(=O)c1ccc2nc(SCC(=O)Nc3cc(C)cc(C)c3)[nH]c2c1`: the inhibition was -6.37%.

With `COC(=O)c1onc(-c2c(OC)cc(OC)cc2OC)c1C(=O)OC`, the inhibition was 1.99%. Consider `O=C(Nc1n[nH]c(C(F)(F)F)n1)c1cccs1`, for which the inhibition was 5%. On to `CC1CN(S(=O)(=O)c2ccc(C(=O)NN3CCN(C)CC3)cc2)CC(C)O1` (configuration not stated), for which the inhibition was -9.4%.

In the case of `CCc1nnc(NC(=O)CCN(c2ccc(C)cc2)S(=O)(=O)c2ccccc2)s1`, the inhibition was 47.5% (active).

Turning to `CC(C)(C)NC(=O)c1cccc(NC(=O)Cc2ccc(Br)cc2)c1`, the inhibition was -6.49%. `O=C(CSc1nc2ccccc2s1)Nc1ccc(C(=O)O)cc1`: the inhibition was -1.16%. As for `COC(=O)C(NS(=O)(=O)c1ccc(F)cc1)c1ccccc1` (configuration not stated), the figure is 5.5%; as for `Cc1nc(Cl)c2oc3ccccc3c2n1`, 104% (active); as for `CN1CCN(CCC(=O)N/N=C/C=C2\N(C)c3ccccc3C2(C)C)CC1`, -4.81%.

With `O=C(Nc1ccc(F)cc1)c1cc2c(s1)CCCC2`, the inhibition was -1.36%.

On to `CN(C(=O)c1c(Cl)cnn1C)C12CC3CC(CC(C3)C1)C2`, for which the inhibition was -15.4%. Consider `CCOC(=O)CSc1nc(C)cc2c1C(=O)OC2`, for which the inhibition is -3.04%. As to `O=S(=O)(c1cccc(C(F)(F)F)c1)N1CCN(c2cnccn2)CC1`, the inhibition is 2.6%. `O=C(CSc1nc2c(cnn2-c2ccc(F)cc2)c(=O)[nH]1)N1CCCCCC1`: the inhibition is 40.9% (active). For `Cc1ccc(C)c(NC(=O)C2CCCN2C(=O)OC(C)(C)C)c1` (configuration not stated), the inhibition was 1.35%.

Consider `COC(=O)c1cc2c(N)c(C(=O)c3ccc(Cl)cc3)sc2nc1C(OC)OC`, for which the inhibition is 3.67%. To `COc1ccc(C/C(C)=N/NC(=O)c2cc(C)oc2C)cc1` belongs 0.98%; to `COc1ccc(-c2nn(C)c(=O)c3ccccc23)cc1CNC(=O)C1CCCCC1`, 70.8% (active); to `CCn1c(=O)c2cc(C(=O)Nc3cccc(C(C)=O)c3)sc2c2ccccc21`, -4.44%. To `CCCC(=O)n1nc(-c2ccccc2)nc1N` belongs 27.1%; to `O=C(CSc1cccc[n+]1[O-])c1ccc(Cl)cc1`, -1.76%; to `CCOC(=O)CSc1ccccn1`, -0.12%. To `CC(=O)NCCC(=O)Nc1nc(C)c(Cc2ccc3c(c2)OCO3)s1` belongs -4.26%.

Take `CS(=O)(=O)n1nc(-c2ccco2)nc1N`: the inhibition was 1.66%.

Take `CC1COc2ccccc2N1S(=O)(=O)c1ccccc1` (configuration not stated): the inhibition was 4.45%. To `CC(=O)C1=C(O)C(=O)N(c2cccnc2)C1c1ccc([N+](=O)[O-])cc1` (configuration not stated) belongs 2.53%; to `COC(=O)c1nc(NC(=O)c2ccc(F)cc2)n[nH]1`, 94.8% (active); to `COC(=O)c1cccc(NC(=O)CN2CCC(NC(=O)c3cc(OC)c(OC)c(OC)c3)CC2)c1`, -1.04%. To `OC1CSc2nc3ccccc3n2C1` (configuration not stated) belongs 0.85%.
